Measurements: ChEMBL document CHEMBL1165967, “Synthesis and biological evaluation of pyrimidine analogs of antimycobacterial purines” (Bioorg Med Chem, 2010)
Values after ≈ are worked out from the molar mass of the structure shown.

What was measured:
[1] = tested on: Mycobacterium tuberculosis; experiment: Antimycobacterial activity against Mycobacterium tuberculosis H37Rv by twofold dilution method; type: functional, organism-based
Summary of the method: (§1)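 M. tuberculosis H37Rv (ATCC 27294) grown in BACTEC 12B medium, tested by Microplate Alamar Blue Assay across 10 twofold dilutions from 100 to 0.19 µg/mL. IC90 and IC50 taken from dose–response curve fitting.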

[2] = tested on: Vero; experiment: Cytotoxicity against african green monkey Vero cells after 72 hrs by MTT assay; type: cell-based; conditions: Chlorocebus sabaeus
Summary of the method: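 VERO cell cytotoxicity screen: cells exposed to compound for 72 h, viability read by MTT (CellTiter 96 non-radioactive proliferation reagent); EC50 obtained by curve fitting of the dose–response.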

[3] = Solubility in DMSO-d6/D2O solution; type: physicochemical
[4] = Solubility in CD3OD solution; type: physicochemical
[5] = tested on: Mycobacterium tuberculosis; experiment: Antimycobacterial activity against Mycobacterium tuberculosis H37Rv at 6.25 ug/mL by twofold dilution method; type: functional
[6] = Chemical stability in DMSO-d6/D2O solution assessed as cyclization after 25 days; type: physicochemical; conditions: for Stability: 600 h
[7] = Chemical stability in DMSO-d6 solution assessed as cyclization after 25 days; type: physicochemical; conditions: 600 h
[8] = Chemical stability in CD3OD solution assessed as cyclization after 25 days; type: physicochemical; conditions: read-out: Activity
[9] = tested on: Mycobacterium tuberculosis; experiment: Antimycobacterial activity against Mycobacterium tuberculosis; type: functional, organism-based; summary of the method: as §1

Compound | IC50 [1] | IC90 [1] | other results
COc1ccc(CN(C)c2ncnc(-c3ccco3)c2NC=O)cc1 | > 100 µg/mL | > 100 µg/mL | 
COc1ccc(CNc2cc(-c3ccco3)nc(Cl)n2)cc1 | > 100 µg/mL | > 100 µg/mL | 
COc1ccc(CN(C)c2cc(-c3ccco3)nc(Cl)n2)cc1 | 1.4 µg/mL (≈ 4.25 µM) | 3 µg/mL (≈ 9.1 µM) | IC50 [2]: 22 µg/mL (≈ 66.7 µM)
COc1ccc(COc2cc(-c3ccco3)nc(Cl)n2)cc1 | > 100 µg/mL | > 100 µg/mL | 
COc1ccc(COc2cc(-c3ccco3)ncn2)cc1 | > 100 µg/mL | > 100 µg/mL | 
COc1ccc(CN(C)c2cc(-c3ccco3)ncn2)cc1 | 5.5 µg/mL (≈ 18.6 µM) | 7.1 µg/mL (≈ 24 µM) | solubility [3]: Insoluble; solubility [4]: Insoluble
CNc1c(NCc2ccc(OC)cc2)ncnc1-c1ccco1 | 9 µg/mL (≈ 29 µM) | 15 µg/mL (≈ 48.3 µM) | 
CCNc1c(NCc2ccc(OC)cc2)ncnc1-c1ccco1 | 36 µg/mL (≈ 111 µM) | 46 µg/mL (≈ 142 µM) | 
COc1ccc(Cn2cnc(-c3cncnc3-c3ccco3)c2)cc1 | 62 µg/mL (≈ 187 µM) | 82 µg/mL (≈ 247 µM) | 
COc1ccc(Cn2cncc2-c2cc(-c3ccco3)ncn2)cc1 | 9.8 µg/mL (≈ 29.5 µM) | 14 µg/mL (≈ 42.1 µM) | 
COc1ccc(CN(C)c2ncnc(-c3ccco3)c2[N+](=O)[O-])cc1 | 5.7 µg/mL (≈ 16.7 µM) | 13 µg/mL (≈ 38.2 µM) | 
COc1ccc(COc2ncnc(-c3ccco3)c2[N+](=O)[O-])cc1 | > 50 µg/mL | > 50 µg/mL | 
COc1ccc(CNc2cc(-c3ccco3)ncn2)cc1 |  |  | inhibition at 6.25 µg/mL [5]: 0%
NCC[C@H](O)C(=O)N[C@@H]1C[C@H](N)[C@@H](O[C@H]2O[C@H](CN)[C@@H](O)[C@H](O)[C@H]2O)[C@H](O)[C@H]1O[C@H]1O[C@H](CO)[C@@H](O)[C@H](N)[C@H]1O.O=S(=O)(O)O | 0.07 µg/mL | 0.13 µg/mL | 
COc1ccc(CNc2nc(F)nc(-c3ccco3)c2NC=O)cc1 | < 0.2 µg/mL | < 0.2 µg/mL | IC50 [2]: > 40 µg/mL; Stability [6]: Stable; Stability [7]: Stable
COc1ccc(CNc2nc(Cl)nc(-c3ccco3)c2NC=O)cc1 | < 0.2 µg/mL | 0.2 µg/mL (≈ 0.557 µM) | IC50 [2]: > 40 µg/mL; Stability [6]: Stable; degraded at 600 h [8]: 12%; Stability [7]: Stable

Compound | IC50 [1] | IC90 [1] | other results
COc1ccc(CNc2nc(C)nc(-c3ccco3)c2NC=O)cc1 | < 0.2 µg/mL | 0.33 µg/mL (≈ 0.975 µM) | IC50 [2]: > 40 µg/mL; degraded at 600 h ([6]; DMSO-d6/D2O solution, read-out: Activity): 40%; degraded at 600 h [8]: 90%; Stability [7]: Stable
COc1ccc(CNc2ncnc(-c3ccco3)c2N)cc1 |  |  | inhibition at 6.25 µg/mL [5]: 0%
COc1ccc(CNc2ncnc(-c3ccco3)c2NC=O)cc1 | 0.22 µg/mL (≈ 0.678 µM) | 0.56 µg/mL (≈ 1.73 µM) | IC50 [2]: > 40 µg/mL; degraded at 600 h [8]: 90%; Stability [7]: Stable
CCc1nc(NCc2ccc(OC)cc2)c(NC=O)c(-c2ccco2)n1 | 0.26 µg/mL (≈ 0.738 µM) | 0.53 µg/mL (≈ 1.5 µM) | IC50 [2]: > 40 µg/mL; degraded at 600 h [8]: 90%; Stability [7]: Stable
COc1ccc(CN(C=O)c2c(-c3ccco3)nc[nH]c2=O)cc1 | 68 µg/mL (≈ 209 µM) | 92 µg/mL (≈ 283 µM) | 
COc1ccc(CN(C)c2ncnc(-c3ccco3)c2N)cc1 | 9.4 µg/mL (≈ 30.3 µM) | 17 µg/mL (≈ 54.8 µM) | 
COc1ccc(CNc2nc(OC)nc(-c3ccco3)c2NC=O)cc1 | 0.53 µg/mL (≈ 1.5 µM) | 1.5 µg/mL (≈ 4.23 µM) | IC50 [2]: > 40 µg/mL; Stability [6]: Stable; degraded at 600 h [8]: 12%; Stability [7]: Stable
COc1ccc(CNc2nc(N(C)C)nc(-c3ccco3)c2NC=O)cc1 | 11 µg/mL (≈ 29.9 µM) | 26 µg/mL (≈ 70.8 µM) | Stability [6]: Stable; degraded at 600 h [8]: 12%; Stability [7]: Stable
COc1ccc(CNc2ncnc(-c3ccco3)c2[N+](=O)[O-])cc1 | 13 µg/mL (≈ 39.8 µM) | 21 µg/mL (≈ 64.4 µM) | 
COc1ccc(COc2ncnc(-c3ccco3)c2N)cc1 | > 100 µg/mL | > 100 µg/mL | 
COc1ccc(CNc2ncnc(-c3ccco3)c2N(C)C)cc1 | 17 µg/mL (≈ 52.4 µM) | > 100 µg/mL | 
COc1ccc(CNc2nc([N+](=O)[O-])nc(-c3ccco3)c2NC=O)cc1 | 0.59 µg/mL (≈ 1.6 µM) | 1.1 µg/mL (≈ 2.98 µM) | IC50 [2]: > 40 µg/mL
COc1ccc(COc2ncnc(-c3ccco3)c2NC=O)cc1 | > 100 µg/mL | > 100 µg/mL | 
COc1ccc(Cn2cnc3c(-c4ccco4)ncnc32)cc1 |  |  | IC50 [9]: < 0.2 µg/mL
COc1ccc(Cn2cnc3c(-c4ccco4)nc(Cl)nc32)cc1 |  |  | IC90 [9]: 0.82 µg/mL (≈ 2.41 µM)
